Assay results reported in ChEMBL document CHEMBL1124339, “Conformationally restricted analogues of atriopeptin(103-125)amide” (J Med Chem, 1989).

Key:
Oryctolagus cuniculus [1] = species on record: Oryctolagus cuniculus; assay: Relative binding potency towards vasorelaxant binding site compared to AP(103-126)
Summary of the method: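 Varied unlabeled peptide concentrations; started by adding membranes; 30 min at 25 °C. Filtration with ice-cold buffer, then gamma counting. Nonspecific binding measured with 10^-6 M unlabeled reference peptide. Specific binding fitted by nonlinear least squares.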

[2] = test system: Atrial natriuretic peptide receptor 3 (Oryctolagus cuniculus); assay: Relative binding potency towards non-vasorelaxant binding site compared to AP(103-126)
Oryctolagus cuniculus [3] = species on record: Oryctolagus cuniculus; assay: Effective concentration in vasorelaxation assay; 0.05-0.3 uM; type: functional
Oryctolagus cuniculus [4] = species on record: Oryctolagus cuniculus; assay: Relative potency for vasorelaxant activity of the compound; type: functional
Oryctolagus cuniculus [5] = species on record: Oryctolagus cuniculus; assay: Effective concentration in vasorelaxant assay; 0.05-0.3 uM; type: functional

| Relative potency (Oryctolagus cuniculus [1]) | Relative potency [2] | Compound | EC50 (Oryctolagus cuniculus [3]) [nM] | EC50 (Oryctolagus cuniculus [4]) [nM] | EC50 (Oryctolagus cuniculus [5]) [nM] |
| --- | --- | --- | --- | --- | --- |
| 4.3 | 4.3 | CC[C@H](C)[C@@H]1NC(=O)[C@H](CCCN=C(N)N)NC(=O)[C@H](CC(=O)O)NC(=O)[C@H]([C@@H](C)CC)NC(=O)[C@H](CCCN=C(N)N)NC(=O)[C@@H](CSCNC(C)=O)NC(=O)CNC(=O)[C@H](Cc2ccccc2)NC(=O)[C@@H](NC(=O)[C@H](CO)NC(=O)[C@@H](N)CO)CSSC[C@@H](C(=O)N[C@@H](CC(N)=O)C(=O)N[C@@H](CO)C(=O)N[C@@H](Cc2ccccc2)C(=O)N[C@@H](CCCN=C(N)N)C(N)=O)NC(=O)CNC(=O)[C@H](CC(C)C)NC(=O)CNC(=O)[C@H](CO)NC(=O)[C@H](CCC(N)=O)NC(=O)[C@H](C)NC(=O)CNC1=O | – | – | – |
| 0.071 | 2.8 | CC[C@H](C)[C@@H]1NC(=O)[C@H](CCCN=C(N)N)NC(=O)[C@H](CC(=O)O)NC(=O)[C@H]([C@@H](C)CC)NC(=O)[C@H](CCCN=C(N)N)NC(=O)[C@@H](CCS)NC(=O)CNC(=O)[C@H](Cc2ccccc2)NC(=O)[C@@H](NC(=O)[C@H](CO)NC(=O)[C@@H](N)CO)CSSC[C@@H](C(=O)N[C@@H](CC(N)=O)C(=O)N[C@@H](CO)C(=O)N[C@@H](Cc2ccccc2)C(=O)N[C@@H](CCCN=C(N)N)C(N)=O)NC(=O)CNC(=O)[C@H](CC(C)C)NC(=O)CNC(=O)[C@@H](CCS)NC(=O)[C@H](CCC(N)=O)NC(=O)[C@H](C)NC(=O)CNC1=O | – | – | – |
| 0.014 | 3.1 | CC[C@H](C)[C@@H]1NC(=O)[C@H](CCCN=C(N)N)NC(=O)[C@H](CC(=O)O)NC(=O)[C@H]([C@@H](C)CC)NC(=O)[C@H](CCCN=C(N)N)NC(=O)[C@@H](CSCNC(C)=O)NC(=O)CNC(=O)[C@H](Cc2ccccc2)NC(=O)[C@@H](NC(=O)[C@H](CO)NC(=O)[C@@H](N)CO)CSSC[C@@H](C(=O)NCC(=O)N[C@@H](CC(C)C)C(=O)NCC(=O)N[C@@H](CSCNC(C)=O)C(=O)N[C@@H](CC(N)=O)C(=O)N[C@@H](CO)C(=O)N[C@@H](Cc2ccccc2)C(=O)N[C@@H](CCCN=C(N)N)C(N)=O)NC(=O)[C@H](CCC(N)=O)NC(=O)[C@H](C)NC(=O)CNC1=O | – | – | – |
| 0.15 | 0.15 | CC[C@H](C)[C@@H]1NC(=O)[C@H](CCCN=C(N)N)NC(=O)[C@H](CC(=O)O)NC(=O)[C@H]([C@@H](C)CC)NC(=O)[C@H](CCCN=C(N)N)NC(=O)[C@@H](CCSCNC(C)=O)NC(=O)CNC(=O)[C@H](Cc2ccccc2)NC(=O)[C@H](NC(=O)[C@H](CO)NC(=O)[C@@H](N)CO)CSSC[C@H](C(=O)N[C@@H](CC(N)=O)C(=O)N[C@@H](CO)C(=O)N[C@@H](Cc2ccccc2)C(=O)N[C@@H](CCCN=C(N)N)C(N)=O)NC(=O)CNC(=O)[C@H](CC(C)C)NC(=O)CNC(=O)[C@H](CSCNC(C)=O)NC(=O)[C@H](CCC(N)=O)NC(=O)[C@H](C)NC(=O)CNC1=O | – | – | – |
| 0.48 | 0.48 | CC[C@H](C)[C@H]1NC(=O)[C@H](CCCN=C(N)N)NC(=O)[C@H](CC(=O)O)NC(=O)[C@@H]([C@@H](C)CC)NC(=O)[C@H](CCCN=C(N)N)NC(=O)[C@H](CSCNC(C)=O)NC(=O)CNC(=O)[C@@H](Cc2ccccc2)NC(=O)[C@H](NC(=O)[C@H](CO)NC(=O)[C@@H](N)CO)CSSC[C@H](C(=O)N[C@@H](CC(N)=O)C(=O)N[C@@H](CO)C(=O)N[C@@H](Cc2ccccc2)C(=O)N[C@@H](CCCN=C(N)N)C(N)=O)NC(=O)CNC(=O)[C@@H](CC(C)C)NC(=O)CNC(=O)[C@H](CSCNC(C)=O)NC(=O)[C@H](CCC(N)=O)NC(=O)[C@@H](C)NC(=O)CNC1=O | – | – | – |

More lines, now with the values behind:

| Compound | Relative potency (Oryctolagus cuniculus [1]) | Relative potency [2] | EC50 (Oryctolagus cuniculus [3]) [nM] | EC50 (Oryctolagus cuniculus [4]) [nM] | EC50 (Oryctolagus cuniculus [5]) [nM] |
| --- | --- | --- | --- | --- | --- |
| CC[C@H](C)[C@H](NC(=O)[C@H](CC/N=C(/N)NO)NC(=O)[C@H](CC(=O)O)NC(=O)[C@@H](NC(=O)[C@H](CCN=C(N)N)NC(=O)[C@H](CSCNC(C)=O)NC(=O)CNC(=O)[C@H](Cc1ccccc1)NC(=O)[C@H](CSCNC(C)=O)NC(=O)[C@H](CO)NC(=O)[C@@H](N)CO)[C@@H](C)CC)C(=O)NCC(=O)N[C@@H](C)C(=O)N[C@@H](CCC(N)=O)C(=O)C1SSC[C@@H](C(=O)N[C@@H](CC(N)=O)C(=O)CN[C@@H](CO)C(=O)N[C@@H](Cc2ccccc2)C(=O)N[C@@H](CCCN=C(N)N)C(N)=O)NC(=O)CNC(=O)[C@H](CC(C)C)NC(=O)CNC(=O)[C@H]1N (stereo in doubt; 9b) | 0.0053 | 2.2 | – | – | – |
| CC[C@H](C)[C@H]1NC(=O)[C@H](CCCN=C(N)N)NC(=O)[C@H](CC(=O)O)NC(=O)[C@@H]([C@@H](C)CC)NC(=O)[C@H](CCCN=C(N)N)NC(=O)CNC(=O)CNC(=O)[C@@H](Cc2ccccc2)NC(=O)[C@H](NC(=O)[C@H](CO)NC(=O)[C@@H](N)CO)CSSC[C@H](C(=O)N[C@@H](CC(N)=O)C(=O)N[C@@H](CO)C(=O)N[C@@H](Cc2ccccc2)C(=O)N[C@@H](CCCN=C(N)N)C(N)=O)NC(=O)CNC(=O)[C@@H](CC(C)C)NC(=O)CNC(=O)[C@@H](CO)NC(=O)[C@H](CCC(N)=O)NC(=O)[C@@H](C)NC(=O)CNC1=O | 3.2 | 3.2 | – | – | – |
| CC[C@H](C)[C@@H]1NC(=O)[C@H](CCCN=C(N)N)NC(=O)[C@H](CC(=O)O)NC(=O)[C@H]([C@@H](C)CC)NC(=O)[C@H](CCCN=C(N)N)NC(=O)CNC(=O)CNC(=O)[C@H](Cc2ccccc2)NC(=O)[C@@H](NC(=O)[C@H](CO)NC(=O)[C@@H](N)CO)CSSC[C@@H](C(=O)N[C@@H](CC(N)=O)C(=O)N[C@@H](CO)C(=O)N[C@@H](Cc2ccccc2)C(=O)N[C@@H](CCCN=C(N)N)C(=O)N[C@@H](Cc2ccc(O)cc2)C(=O)O)NC(=O)CNC(=O)[C@H](CC(C)C)NC(=O)CNC(=O)[C@H](CO)NC(=O)[C@H](CCC(N)=O)NC(=O)[C@H](C)NC(=O)CNC1=O | – | – | 50 | 2.3 | – |
| CC[C@H](C)[C@@H]1NC(=O)[C@H](CCCN=C(N)N)NC(=O)[C@H](CC(=O)O)NC(=O)[C@H]([C@@H](C)CC)NC(=O)[C@H](CCCN=C(N)N)NC(=O)CNC(=O)CNC(=O)[C@H](Cc2ccccc2)NC(=O)[C@@H](NC(=O)[C@H](CO)NC(=O)[C@@H](N)CO)CSSC[C@@H](C(=O)N[C@@H](CC(N)=O)C(=O)N[C@@H](CO)C(=O)N[C@@H](Cc2ccccc2)C(=O)N[C@@H](CCCN=C(N)N)C(N)=O)NC(=O)CNC(=O)[C@H](CC(C)C)NC(=O)CNC(=O)[C@H](CO)NC(=O)[C@H](CCC(N)=O)NC(=O)[C@H](C)NC(=O)CNC1=O | – | – | – | – | 50 |
